According to ChEMBL document CHEMBL3611968, “Reengineered tricyclic anti-cancer agents” (Bioorg Med Chem, 2015):
Active and inactive are the calls of the source. The rule behind the calls is not given here.

What was measured:
[1] = target: Sodium-dependent serotonin transporter (Homo sapiens) (UniProt P31645); assay: Displacement of [3H]-imipramine from serotonin transporter (unknown origin) at 0.1 to 10 mM relative to control
In short: (§1)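 Competitive antagonist radioligand binding at monoamine transporters. Serotonin transporter is labelled with [³H]imipramine and norepinephrine transporter with [³H]nisoxetine. The compound was tested at three concentrations, and binding is expressed as percent inhibition of specific radioligand binding. Each value is the mean of two independent determinations.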

NCI-H1650 [2] = assay: Induction of apoptosis in human NCI-H1650 cells by Annexin V staining; type: functional, cell-based
[3] = target: Histamine H2 receptor (Homo sapiens) (UniProt P25021); assay: Displacement of [125I]-APT from histamine H2 receptor (unknown origin) at […]
Chain of Histamine H2 receptor (Homo sapiens) (P25021 whole entry): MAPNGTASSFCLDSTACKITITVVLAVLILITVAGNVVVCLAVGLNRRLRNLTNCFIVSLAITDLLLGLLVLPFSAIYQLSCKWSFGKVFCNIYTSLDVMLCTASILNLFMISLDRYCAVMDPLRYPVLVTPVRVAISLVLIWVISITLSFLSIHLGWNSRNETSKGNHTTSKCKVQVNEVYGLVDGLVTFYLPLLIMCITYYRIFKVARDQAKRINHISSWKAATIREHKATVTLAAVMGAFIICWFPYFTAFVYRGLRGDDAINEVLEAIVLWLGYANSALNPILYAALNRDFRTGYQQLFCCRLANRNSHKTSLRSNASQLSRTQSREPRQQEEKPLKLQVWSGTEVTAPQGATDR

[4] = AUCinfinity in mouse at 25 mg/kg, po; type: ADME, organism-based; parameters: dose 25 mg/kg, route oral, time infinity; conditions: in vivo
[5] = Cmax in mouse at 25 mg/kg, ip; type: ADME, organism-based; parameters: dose 25 mg/kg, route intraperitoneal; conditions: in vivo
[6] = Tmax in mouse at 25 mg/kg, po; type: ADME, organism-based; conditions: in vivo
[7] = tested on: Voltage-gated potassium channel; assay: Displacement of [125-I]-dendrotoxin from Kv channel (unknown origin) at 0.1 to 10 mM; type: protein assay; conditions: human
[8] = Cmax in mouse at 100 mg/kg, po; type: ADME, organism-based; parameters: dose 100 mg/kg, route oral; conditions: in vivo
[9] = Bioavailability in mouse at 100 mg/kg, ip administered through DMA/solutol/water; type: ADME, organism-based; conditions: in vivo
[10] = target: T1, Muscarinic acetylcholine receptor M2 (Homo sapiens) (UniProt P08172); assay: Displacement of [3H]-AF-DX384 from muscarinic acetylcholine M2 receptor (unknown origin) at […]
T1 sequence (whole entry): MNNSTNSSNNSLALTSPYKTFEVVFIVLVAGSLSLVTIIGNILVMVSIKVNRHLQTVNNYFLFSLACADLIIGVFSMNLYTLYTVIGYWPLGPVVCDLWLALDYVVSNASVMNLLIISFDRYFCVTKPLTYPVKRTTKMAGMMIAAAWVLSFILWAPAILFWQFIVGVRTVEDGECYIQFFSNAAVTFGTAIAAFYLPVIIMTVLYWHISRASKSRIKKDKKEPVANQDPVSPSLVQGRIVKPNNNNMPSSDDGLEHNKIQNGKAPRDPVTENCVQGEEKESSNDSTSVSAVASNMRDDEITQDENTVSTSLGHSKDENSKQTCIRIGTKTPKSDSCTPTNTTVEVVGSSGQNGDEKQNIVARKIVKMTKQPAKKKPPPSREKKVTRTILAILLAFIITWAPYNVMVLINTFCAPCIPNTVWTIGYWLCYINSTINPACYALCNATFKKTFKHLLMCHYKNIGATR

NCI-H1650 [11] = assay: Induction of apoptosis in human NCI-H1650 cells by Annexin V staining in presence of pan caspase inhibition Z-VAD; type: functional, cell-based
[12] = Tmax in mouse at 25 mg/kg, ip; type: ADME, organism-based; conditions: in vivo
[13] = Bioavailability in mouse at 25 mg/kg, ip; type: ADME, organism-based; conditions: in vivo
NCI-H1650 [14] = assay: Inhibition of ERK phosphorylation in human NCI-H1650 cells at 20 to 40 uM after 12 hrs by Western blot analysis; type: cell-based
[15] = Volume of distribution at steady state in mouse at 1 mg/kg, iv; type: ADME, organism-based; conditions: in vivo, read-out: Vdss
Homo sapiens [16] = species on record: Homo sapiens; assay: Displacement of [3H]-diltiazem from L-type Ca2+ channel diltiazem site (unknown origin) at […]
NCI-H1650 [17] = assay: Cell cycle arrest in human NCI-H1650 cells assessed as accumulation at sub-G1 phase at 1 to 40 uM by propidium iodide staining-based flow cytometric analysis; type: functional
[18] = Tmax in mouse at 100 mg/kg, po; type: ADME, organism-based; conditions: in vivo
[19] = Cmax in mouse at 100 mg/kg, ip administered through DMA/solutol/water; type: ADME, organism-based; parameters: dose 100 mg/kg, route intraperitoneal; conditions: in vivo
[20] = Oral bioavailability in mouse at 25 mg/kg; type: ADME, organism-based; conditions: in vivo
[21] = AUClast in mouse at 100 mg/kg, po; type: ADME, organism-based; conditions: in vivo
[22] = target: Sodium-dependent noradrenaline transporter (Homo sapiens) (UniProt P23975); assay: Displacement of [3H]-nisoxetine from norepinephrine transporter (unknown origin) at 1 to 10 mM; in short: as §1
Chain of Sodium-dependent noradrenaline transporter (Homo sapiens) (P23975 whole entry): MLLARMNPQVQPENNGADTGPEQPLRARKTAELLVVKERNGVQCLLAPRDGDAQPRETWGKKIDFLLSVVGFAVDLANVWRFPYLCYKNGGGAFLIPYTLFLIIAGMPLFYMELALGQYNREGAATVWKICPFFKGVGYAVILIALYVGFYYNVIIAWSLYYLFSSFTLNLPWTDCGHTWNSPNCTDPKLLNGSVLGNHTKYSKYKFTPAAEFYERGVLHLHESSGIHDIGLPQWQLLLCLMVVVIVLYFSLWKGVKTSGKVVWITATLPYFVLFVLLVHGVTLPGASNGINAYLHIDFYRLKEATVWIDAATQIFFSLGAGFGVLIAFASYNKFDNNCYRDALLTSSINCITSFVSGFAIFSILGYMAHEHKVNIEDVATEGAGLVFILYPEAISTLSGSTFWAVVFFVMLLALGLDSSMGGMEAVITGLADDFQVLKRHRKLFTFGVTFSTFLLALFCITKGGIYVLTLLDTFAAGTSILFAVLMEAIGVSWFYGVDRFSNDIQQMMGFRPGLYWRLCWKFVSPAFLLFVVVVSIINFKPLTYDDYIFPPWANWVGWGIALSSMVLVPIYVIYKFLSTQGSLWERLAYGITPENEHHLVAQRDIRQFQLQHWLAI

[23] = target: Sodium-dependent dopamine transporter (Homo sapiens) (UniProt Q01959); assay: Displacement of [3H]-BTCP from dopamine transporter (unknown origin) at 1 to 10 mM
Chain of Sodium-dependent dopamine transporter (Homo sapiens) (Q01959 whole entry): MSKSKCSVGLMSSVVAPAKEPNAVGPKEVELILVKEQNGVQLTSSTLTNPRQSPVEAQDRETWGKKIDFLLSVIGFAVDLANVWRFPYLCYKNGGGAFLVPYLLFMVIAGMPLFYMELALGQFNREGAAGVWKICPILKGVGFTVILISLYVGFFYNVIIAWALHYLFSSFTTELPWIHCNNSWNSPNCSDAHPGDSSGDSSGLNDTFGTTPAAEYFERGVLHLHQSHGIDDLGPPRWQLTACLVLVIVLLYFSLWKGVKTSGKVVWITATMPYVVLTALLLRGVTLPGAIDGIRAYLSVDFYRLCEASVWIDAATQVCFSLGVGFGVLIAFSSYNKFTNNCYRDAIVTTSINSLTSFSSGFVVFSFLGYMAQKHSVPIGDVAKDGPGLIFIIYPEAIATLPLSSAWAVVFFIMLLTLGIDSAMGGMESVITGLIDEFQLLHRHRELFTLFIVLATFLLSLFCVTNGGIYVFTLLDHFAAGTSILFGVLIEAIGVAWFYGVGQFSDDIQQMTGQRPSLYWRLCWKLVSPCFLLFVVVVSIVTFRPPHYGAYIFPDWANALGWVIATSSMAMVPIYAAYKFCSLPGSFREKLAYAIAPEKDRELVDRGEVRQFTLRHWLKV
In short: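 Dopamine transporter antagonist radioligand binding used [3H]BTCP, tested at 0.1, 1.0 and 10 mM, as percent inhibition. Each value is the average of two independent determinations.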

[24] = Cmax in mouse at 25 mg/kg, po; type: ADME, organism-based; parameters: dose 25 mg/kg, route oral; conditions: in vivo
[25] = Tmax in mouse at 100 mg/kg, ip administered through DMSO; type: ADME, organism-based; conditions: in vivo
[26] = AUCinfinity in mouse at 25 mg/kg, ip; type: ADME, organism-based; parameters: dose 25 mg/kg, time infinity, route intraperitoneal; conditions: in vivo
[27] = AUClast in mouse at 100 mg/kg, ip administered through DMSO; type: ADME, organism-based; conditions: in vivo
[28] = target: Sodium channel protein type 5 subunit alpha (Homo sapiens, UniProt Q14524); assay: Inhibition of Nav1.5 channel (unknown origin) expressed in HEK293 cells at […] by patch clamp assay; type: cell-based
[29] = Cmax in mouse at 100 mg/kg, ip administered through DMSO; type: ADME, organism-based; parameters: dose 100 mg/kg, route intraperitoneal; conditions: in vivo
NCI-H1650 [30] = assay: Antitumor activity against human NCI-H1650 cells xenografted in BALB/c nu/nu mouse assessed as change in tumor volume at 100 mg/kg, ip administered every other day for 3 weeks (reference value: 3.46 +/- 0.95); type: functional
In short: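 H1650 tumours were grown in mice. The 100 mg/kg treated group (n = 9) was compared with vehicle controls (n = 7) on mean fold change in tumour volume, using Student's t test.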

[31] = Half life in mouse at 1 mg/kg, iv; type: ADME, organism-based; conditions: in vivo
[32] = AUCinfinity in mouse at 100 mg/kg, ip administered through DMA/solutol/water; type: ADME, organism-based; parameters: dose 100 mg/kg, route intraperitoneal, time infinity; conditions: in vivo
[33] = Clearance in mouse at 1 mg/kg, iv; type: ADME, organism-based; conditions: in vivo
[34] = Bioavailability in mouse at 100 mg/kg, ip administered through DMSO; type: ADME, organism-based; conditions: in vivo
[35] = target: Voltage-gated inwardly rectifying potassium channel KCNH2 (Homo sapiens, UniProt Q12809); assay: Displacement of [3H]-astemizole from human ERG at […]
Chain of Voltage-gated inwardly rectifying potassium channel KCNH2 (Q12809 whole entry): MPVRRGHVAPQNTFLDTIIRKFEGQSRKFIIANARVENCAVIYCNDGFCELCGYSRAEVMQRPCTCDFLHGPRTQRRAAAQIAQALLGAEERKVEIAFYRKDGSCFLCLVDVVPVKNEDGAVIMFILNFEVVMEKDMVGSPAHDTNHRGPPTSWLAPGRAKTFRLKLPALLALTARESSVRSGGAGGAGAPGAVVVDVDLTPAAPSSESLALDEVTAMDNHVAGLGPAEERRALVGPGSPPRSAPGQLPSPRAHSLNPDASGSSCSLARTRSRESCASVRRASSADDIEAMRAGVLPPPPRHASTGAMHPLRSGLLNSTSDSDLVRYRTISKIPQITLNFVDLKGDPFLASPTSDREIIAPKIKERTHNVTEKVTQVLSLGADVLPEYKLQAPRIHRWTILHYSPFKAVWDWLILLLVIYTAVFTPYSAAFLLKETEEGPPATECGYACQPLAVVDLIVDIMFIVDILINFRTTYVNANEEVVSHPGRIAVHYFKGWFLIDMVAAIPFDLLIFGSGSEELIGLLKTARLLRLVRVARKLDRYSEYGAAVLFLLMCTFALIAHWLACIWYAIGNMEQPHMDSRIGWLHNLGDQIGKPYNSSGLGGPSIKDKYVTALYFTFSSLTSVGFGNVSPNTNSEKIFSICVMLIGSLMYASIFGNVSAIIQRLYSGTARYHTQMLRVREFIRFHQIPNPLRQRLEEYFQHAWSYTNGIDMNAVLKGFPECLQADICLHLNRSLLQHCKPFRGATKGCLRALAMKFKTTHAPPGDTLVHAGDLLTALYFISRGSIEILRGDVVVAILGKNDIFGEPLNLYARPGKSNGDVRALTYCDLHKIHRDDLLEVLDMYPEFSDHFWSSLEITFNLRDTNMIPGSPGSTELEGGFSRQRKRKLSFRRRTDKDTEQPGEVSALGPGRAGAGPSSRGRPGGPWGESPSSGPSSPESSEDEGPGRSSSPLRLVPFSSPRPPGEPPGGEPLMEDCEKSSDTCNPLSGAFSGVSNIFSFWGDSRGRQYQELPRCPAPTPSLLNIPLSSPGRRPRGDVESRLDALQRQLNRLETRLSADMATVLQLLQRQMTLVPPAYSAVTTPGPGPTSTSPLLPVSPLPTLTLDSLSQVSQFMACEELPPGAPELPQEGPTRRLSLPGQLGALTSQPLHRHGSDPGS

Homo sapiens [36] = species on record: Homo sapiens; assay: Displacement of [3H]-glibencamide from K (ATP) channel (unknown origin) at […]
[37] = Oral bioavailability in mouse at 100 mg/kg; type: ADME, organism-based; conditions: in vivo
[38] = target: Histamine H1 receptor (Homo sapiens) (UniProt P35367); assay: Displacement of [3H]-pyrilamine from histamine H1 receptor (unknown origin) at […]
Chain of Histamine H1 receptor (Homo sapiens) (P35367 whole entry): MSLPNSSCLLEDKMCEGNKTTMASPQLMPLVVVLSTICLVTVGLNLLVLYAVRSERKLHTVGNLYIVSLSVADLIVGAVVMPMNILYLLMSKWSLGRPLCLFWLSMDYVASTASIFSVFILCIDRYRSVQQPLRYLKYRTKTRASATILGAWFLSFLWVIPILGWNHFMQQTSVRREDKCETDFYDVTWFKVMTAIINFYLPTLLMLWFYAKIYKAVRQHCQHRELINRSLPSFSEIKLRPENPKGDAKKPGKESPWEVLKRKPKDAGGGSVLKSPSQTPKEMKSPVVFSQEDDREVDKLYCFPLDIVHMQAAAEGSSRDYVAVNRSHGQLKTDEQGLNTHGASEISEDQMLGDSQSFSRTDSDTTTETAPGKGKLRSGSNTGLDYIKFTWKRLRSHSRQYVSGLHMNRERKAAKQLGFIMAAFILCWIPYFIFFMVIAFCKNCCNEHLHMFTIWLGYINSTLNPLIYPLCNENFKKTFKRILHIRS

[39] = AUClast in mouse at 1 mg/kg, iv; type: ADME, organism-based; conditions: in vivo
[40] = AUClast in mouse at 100 mg/kg, ip administered through DMA/solutol/water; type: ADME, organism-based; conditions: in vivo
NCI-H1650 [41] = assay: Cytotoxicity against human NCI-H1650 cells assessed as growth inhibition after 48 hrs by MTT assay; type: functional; conditions: NCI-H1650, 48 h
In short: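 H1650 cells were exposed to drug for 48 h at five concentrations bracketing 1–40 μM in 10 μM steps, with MTT read-out. GI50 is given only where the data form a sigmoidal dose response.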

[42] = AUCinfinity in mouse at 100 mg/kg, ip administered through DMSO; type: ADME, organism-based; parameters: dose 100 mg/kg, time infinity, route intraperitoneal; conditions: in vivo
[43] = AUClast in mouse at 25 mg/kg, ip; type: ADME, organism-based; conditions: in vivo
[44] = target: RAC-alpha serine/threonine-protein kinase (Homo sapiens) (UniProt P31749); assay: Inhibition of AKT phosphorylation in human NCI-H1650 cells at 20 to 40 uM after 12 hrs by Western blot analysis; type: cell-based
Chain of RAC-alpha serine/threonine-protein kinase (Homo sapiens) (P31749 whole entry): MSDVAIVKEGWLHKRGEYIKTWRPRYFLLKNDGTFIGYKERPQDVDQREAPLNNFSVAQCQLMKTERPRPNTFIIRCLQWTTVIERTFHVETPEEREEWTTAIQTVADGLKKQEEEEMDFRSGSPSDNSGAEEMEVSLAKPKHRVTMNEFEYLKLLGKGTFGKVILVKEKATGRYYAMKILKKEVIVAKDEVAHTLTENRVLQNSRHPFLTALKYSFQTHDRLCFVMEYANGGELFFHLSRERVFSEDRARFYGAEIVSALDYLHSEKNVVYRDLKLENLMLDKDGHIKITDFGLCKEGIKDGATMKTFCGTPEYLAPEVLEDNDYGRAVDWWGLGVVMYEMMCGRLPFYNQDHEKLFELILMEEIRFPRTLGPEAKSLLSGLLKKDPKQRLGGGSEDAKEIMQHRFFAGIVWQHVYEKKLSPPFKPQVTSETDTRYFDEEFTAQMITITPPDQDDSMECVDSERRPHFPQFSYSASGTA

[45] = AUClast in mouse at 25 mg/kg, po; type: ADME, organism-based; conditions: in vivo
Homo sapiens [46] = species on record: Homo sapiens; assay: Displacement of [3H]-D888 from L-type Ca2+ channel verapamil site (unknown origin) at […]
Homo sapiens [47] = species on record: Homo sapiens; assay: Displacement of [3H]-nitrendipine from L-type Ca2+ channel dihydropyridine site (unknown origin) at […]
[48] = Tmax in mouse at 100 mg/kg, ip administered through DMA/solutol/water; type: ADME, organism-based; conditions: in vivo
[49] = AUCinfinity in mouse at 100 mg/kg, po; type: ADME, organism-based; parameters: dose 100 mg/kg, route oral, time infinity; conditions: in vivo
[50] = AUCinfinity in mouse at 1 mg/kg, iv; type: ADME, organism-based; parameters: dose 1 mg/kg, time infinity, route intravenous; conditions: in vivo
Homo sapiens [51] = species on record: Homo sapiens; assay: Displacement of [125-I]-apamin from SKCa channel (unknown origin) at 0.1 to 10 mM

Chain of Sodium-dependent serotonin transporter (Homo sapiens) (P31645 whole entry, looked up): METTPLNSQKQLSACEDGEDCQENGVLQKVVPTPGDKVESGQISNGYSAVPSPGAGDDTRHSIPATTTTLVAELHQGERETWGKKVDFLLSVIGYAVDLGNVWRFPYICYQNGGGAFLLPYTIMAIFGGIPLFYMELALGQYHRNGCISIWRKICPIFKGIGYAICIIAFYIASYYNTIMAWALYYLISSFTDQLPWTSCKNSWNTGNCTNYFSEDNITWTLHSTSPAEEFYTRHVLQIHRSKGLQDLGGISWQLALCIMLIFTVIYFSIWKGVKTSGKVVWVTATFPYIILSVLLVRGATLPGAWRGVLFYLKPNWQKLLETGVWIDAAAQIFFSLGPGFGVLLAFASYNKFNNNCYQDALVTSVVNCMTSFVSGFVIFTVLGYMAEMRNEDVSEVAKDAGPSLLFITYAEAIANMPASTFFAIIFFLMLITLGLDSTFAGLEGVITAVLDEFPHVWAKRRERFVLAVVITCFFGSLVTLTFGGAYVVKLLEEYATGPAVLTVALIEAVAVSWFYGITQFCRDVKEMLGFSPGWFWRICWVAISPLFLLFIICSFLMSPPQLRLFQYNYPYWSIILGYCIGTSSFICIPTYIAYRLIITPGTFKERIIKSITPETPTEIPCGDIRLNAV

SMILES: O=S(=O)(NCCCN1c2ccccc2CCc2ccc(Cl)cc21)c1ccc(OC(F)(F)F)cc1
- inhibition [1]: < 5%
- Activity (NCI-H1650 [2]): Active
- inhibition [3]: inactive
- AUC(0-inf) [4]: 1430 ng·h/mL
- Cmax [5]: 754 ng/mL
- Tmax [6]: 1 h
- inhibition (INH) [7]: Not Active
- Cmax [8]: 1940 ng/mL
- bioavailability [9]: 34%
- inhibition [10]: inactive
- Activity (NCI-H1650 [11]): inactive
- Tmax [12]: 1 h
- bioavailability [13]: 38%
- inhibition (NCI-H1650 [14]): Active
- Vd [15]: 1.31 L/kg
- inhibition (Homo sapiens [16]): inactive
- Activity (NCI-H1650 [17]): Active
- Tmax [18]: 2 h
- Cmax [19]: 2350 ng/mL
- bioavailability [20]: 15%
- AUC(0-t) [21]: 6790 ng·h/mL
- inhibition [22]: Active
- inhibition [23]: Active
- Cmax [24]: 476 ng/mL
- Tmax [25]: 4 h
- AUC(0-inf) [26]: 3680 ng·h/mL
- AUC(0-t) [27]: 38800 ng·h/mL
- inhibition (INH) [28]: Not Active
- Cmax [29]: 3100 ng/mL
- fold change (FC) (NCI-H1650 [30]): 1.49
- half-life [31]: 0.61 h
- AUC(0-inf) [32]: 14100 ng·h/mL
- clearance [33]: 42 mL/min/kg
- bioavailability [34]: 100%
- inhibition (INH) [35]: Not Active
- inhibition (Homo sapiens [36]): inactive
- bioavailability [37]: 18%
- inhibition [38]: inactive
- AUC(0-t) [39]: 375 ng·h/mL
- AUC(0-t) [40]: 12800 ng·h/mL
- GI50 (NCI-H1650 [41]): 12.6 µM
- AUC(0-inf) [42]: 40700 ng·h/mL
- AUC(0-t) [43]: 3570 ng·h/mL
- inhibition [44]: Active
- AUC(0-t) [45]: 1380 ng·h/mL
- inhibition (Homo sapiens [46]): inactive
- inhibition (Homo sapiens [47]): inactive
- Tmax [48]: 2 h
- AUC(0-inf) [49]: 7210 ng·h/mL
- AUC(0-inf) [50]: 399 ng·h/mL
- inhibition (Homo sapiens [51]): inactive
